Reference: ChEMBL document CHEMBL3632537, “Chalcones from Angelica keiskei: Evaluation of Their Heat Shock Protein Inducing Activities” (J Nat Prod, 2015)
Activity calls are given as the source filed them. The calls are words filed in the database; no cut-off is given here.

Columns and labels:
[1] = test system: L132 (Homo sapiens); assay: Upregulation of HSF1 protein expression in human L132 cells by Western blot analysis
[2] = test system: NCI-H460; assay: Induction of hsp25 promoter activity in human NCI-H460 cells at 10 uM measured at 5 hrs by luciferase reporter gene assay relative to control; assay type: functional
In short: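 NCI-H460 human lung cancer cells carrying a luciferase reporter driven by the murine hsp25 promoter. Cells were plated at 1 × 10⁵ per well, grown 24 h, then exposed to 10 μM compound and harvested 5 h later. Lysate luciferase was normalized to β-galactosidase and expressed as fold induction over untreated control. Values are mean ± SD of three independent experiments.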

[3] = test system: L132 (Homo sapiens); assay: Upregulation of HSP27 protein expression in human L132 cells by Western blot analysis
[4] = test system: L132 (Homo sapiens); assay: Upregulation of HSP27 mRNA expression in human L132 cells by RT-PCR analysis
[5] = test system: L132 (Homo sapiens); assay: Upregulation of HSP70 protein expression in human L132 cells by Western blot analysis
[6] = test system: L132 (Homo sapiens); assay: Upregulation of HSP70 mRNA expression in human L132 cells by RT-PCR analysis
[7] = test system: L132 (Homo sapiens); assay: Upregulation of HSF1 mRNA expression in human L132 cells by RT-PCR analysis
[8] = test system: L132 (Homo sapiens); assay: Upregulation of HSF1 protein expression in human L132 cells at 2 uM measured at 6 hrs by Western blot analysis relative to control
[9] = test system: L132 (Homo sapiens); assay: Upregulation of HSP27 mRNA expression in human L132 cells at 2 uM measured at 3 hrs by RT-PCR analysis relative to control
[10] = test system: L132 (Homo sapiens); assay: Upregulation of HSP70 mRNA expression in human L132 cells at 2 uM measured at 3 hrs by RT-PCR analysis relative to control
[11] = Cytotoxicity against human L-132 cells assessed as cell viability at 1 to 8 uM after 12 hrs by MTT assay; assay type: cell-based; settings: l132, 12 h
In short: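 L132 human lung fibroblasts exposed 12 h to 1, 2, 4 or 8 μM; medium swapped for MTT 0.5 mg/mL in PBS, 3 h at 37 °C, formazan dissolved in DMSO, absorbance at 540 nm converted to cell number via calibration curve; viability as ratio to DMSO no-treatment control; mean ± SD of three independent experiments, Student's t test vs untreated.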

[12] = test system: L132 (Homo sapiens); assay: Upregulation of HSP27 protein expression in human L132 cells at 2 uM measured at 6 hrs by Western blot analysis relative to control
[13] = test system: L132 (Homo sapiens); assay: Upregulation of HSP70 protein expression in human L132 cells at 2 uM measured at 6 hrs by Western blot analysis relative to control

Row | SMILES | Activity [1] | fold change (FC) [2] | Activity [3] | Activity [4] | Activity [5] | Activity [6] | Activity [7] | fold change (FC) [8] | fold change (FC) [9] | fold change (FC) [10] | Activity [11] | fold change (FC) [12] | fold change (FC) [13]
1 | COC(C)(C)/C=C/C/C(C)=C/Cc1c(O)ccc(C(=O)/C=C/c2ccc(O)cc2)c1O | inactive | 21.9 | inactive | inactive | inactive | inactive | inactive | – | – | – | – | – | –
2 | C=C(CCC=C(C)C)C(O)Cc1c(O)ccc(C(=O)/C=C/c2ccc(O)cc2)c1O (racemic) | – | 29.2 | – | – | – | – | – | 4.3 | 1.5 | 5 | Non-toxic | 4.6 | 1.5
3 | CC1=C(O)C(=O)C=C2C1=CC=C1[C@@]2(C)CC[C@@]2(C)[C@@H]3C[C@](C)(C(=O)O)CC[C@]3(C)CC[C@]12C [CELASTROL] | – | – | – | – | – | – | – | – | – | – | Toxic | – | –
